Experimental data gathered from unrelated publications.
Protocols differ between the studies behind these lines.
Target: Cytochrome P450 3A4 (CYP3A4, Homo sapiens, UniProt P08684)

Structure (SMILES) | test | system | setting | quantity | result
CCc1cc(/C(C)=N/OCc2ccc(C3CCCCC3)c(C(F)(F)F)c2)ccc1CN1CC(C(=O)O)C1 | enzyme activity, inhibitor | human, liver microsomes | 200 µM, 20 min, testosterone probe | inhibition | 72.7%
O=C(N[C@H](Cc1c[nH]c2ccccc12)C(=O)Nc1ccncc1)c1ccc(-c2cc(F)ccc2F)cc1F | enzyme activity, inhibitor | human, liver microsomes | 1 µM | inhibition | 74%
CC1(C)CCC2(CC1)N[C@@H](C(=O)N[C@@H]1CC[C@@H](C(N)=O)OC1)[C@H](c1ccnc(Cl)c1F)[C@]21C(=O)Nc2cc(Cl)ccc21 | enzyme activity, inhibitor | human, liver microsomes | with preincubation, midazolam probe | kinact | 0.00103 s⁻¹
CC(C)(C)OC(=O)N[C@H](CSCCC(=O)NCc1cccnc1)CC1CCCCC1 | thermal stability | – | – | ΔTm | -2 °C
CCOC(=O)C1CCN(C(=O)c2ccc(N(CC)Cc3cnc4nc(N)nc(N)c4n3)cc2)CC1 | enzyme activity, inhibitor, luciferase | – | 10 µM | inhibition | -13.6%
CC(C)(C)OC(=O)N[C@H](CSCCC(=O)NCc1cccnc1)Cc1c[nH]c2ccccc12 | thermal stability | – | – | ΔTm | 0.2 °C
CC(=O)c1cccc(OCc2cc(C(=O)N(C)[C@@H](C)c3ccccn3)no2)c1 | enzyme activity, inhibitor | human, liver microsomes | – | IC50 | 27 µM
COC(=O)C1CCN(C(=O)c2ccc(N(CCO)Cc3cnc4nc(N)nc(N)c4n3)cc2)CC1 | enzyme activity, inhibitor, luciferase | – | 10 µM | inhibition | -27.6%
NCCCCCC(=O)NCc1cccnc1 | thermal stability | – | – | ΔTm | -0.2 °C
CCN(Cc1cnc2nc(N)nc(N)c2n1)c1ccc(C(=O)N2CCC(C(=O)OC)CC2)cc1 | enzyme activity, inhibitor, luciferase | – | 10 µM | inhibition | -13.9%
C=CC(=O)Nc1cc(Nc2nccc(Nc3cc(Cl)c(F)cc3C(C)(C)O)n2)c(OC)cc1N1CC[C@@H](N(C)C)C1 | enzyme activity, inhibitor | human, liver microsomes | 10 µM | inhibition | 24.3%
COC(=O)C1CCN(C(=O)Cc2ccc(NCc3cnc4nc(N)nc(N)c4n3)cc2)CC1 | enzyme activity, inhibitor, luciferase | – | 10 µM | inhibition | -1.83%
COc1cc2c(c(OC)c1OC)-c1c(cc3c(c1OC)OCO3)[C@H](OC(=O)c1ccccc1)[C@@](C)(O)[C@@H](C)C2 | enzyme activity, inhibitor | – | 15 min, pH 7.4 | IC50 | 25 µM
